Test results from ChEMBL document CHEMBL1151794, “Synthesis and pharmacological evaluation of bis-3-(3,4-dichlorophenyl)acrylamide derivatives as glycogen phosphorylase inhibitors” (Bioorg Med Chem, 2008).

Legend:
[1] = target: T1, Glycogen phosphorylase, liver form (Homo sapiens) (UniProt P06737); assay: Inhibition of human liver glycogen phosphorylase a in absence of glucose at 10 uM
T1 sequence (whole entry): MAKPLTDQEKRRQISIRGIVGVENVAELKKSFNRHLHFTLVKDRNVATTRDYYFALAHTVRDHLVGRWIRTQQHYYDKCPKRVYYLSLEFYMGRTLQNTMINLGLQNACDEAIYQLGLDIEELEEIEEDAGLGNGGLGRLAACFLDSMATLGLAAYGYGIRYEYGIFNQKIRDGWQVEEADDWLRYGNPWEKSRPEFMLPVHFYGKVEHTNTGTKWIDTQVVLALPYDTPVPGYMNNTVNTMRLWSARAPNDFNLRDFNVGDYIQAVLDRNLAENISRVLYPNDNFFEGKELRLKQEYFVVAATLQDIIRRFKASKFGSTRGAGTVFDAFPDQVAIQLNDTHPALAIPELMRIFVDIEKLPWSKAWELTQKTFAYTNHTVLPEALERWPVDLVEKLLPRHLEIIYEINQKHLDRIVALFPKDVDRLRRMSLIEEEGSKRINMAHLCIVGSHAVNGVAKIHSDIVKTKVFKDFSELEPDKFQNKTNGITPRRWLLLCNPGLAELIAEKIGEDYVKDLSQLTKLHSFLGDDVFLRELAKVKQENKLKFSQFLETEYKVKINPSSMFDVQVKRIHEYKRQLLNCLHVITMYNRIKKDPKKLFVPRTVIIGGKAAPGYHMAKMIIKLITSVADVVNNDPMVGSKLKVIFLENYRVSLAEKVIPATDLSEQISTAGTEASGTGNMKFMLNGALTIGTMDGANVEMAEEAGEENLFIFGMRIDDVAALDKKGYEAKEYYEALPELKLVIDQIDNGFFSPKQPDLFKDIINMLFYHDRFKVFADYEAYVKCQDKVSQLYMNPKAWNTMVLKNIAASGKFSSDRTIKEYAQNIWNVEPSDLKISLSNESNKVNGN

[2] = target: T2, Glycogen phosphorylase, liver form (Homo sapiens, UniProt P06737); assay: Inhibition of human liver glycogen phosphorylase a in absence of glucose
T2 sequence (P06737 whole entry): T1 sequence (whole entry)

[3] = target: T2, Glycogen phosphorylase, liver form; assay: Inhibition of human liver glycogen phosphorylase a in presence of glucose
Method in brief: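 Recombinant human liver GPa assayed in the forward direction by NADPH formation, coupled through phosphoglucomutase (77 U/L) and glucose-6-phosphate dehydrogenase (385 U/L). Conditions: pH 6.8 phosphate buffer with 45 mM KH2PO4, β-NADP, glucose 1,6-bisphosphate, 0.24% glycogen and 10.85 mM glucose. Compounds were added in DMSO before the enzyme; DMSO served as blank and caffeine as positive control. Enzyme addition started the reaction; IC50 was derived by logistic regression.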

| SMILES | inhibition [1] | IC50 [2] | IC50 [3] |
| --- | --- | --- | --- |
| O=C(/C=C/c1ccc(Cl)c(Cl)c1)NCCNCCNC(=O)/C=C/c1ccc(Cl)c(Cl)c1 | 51% |  |  |
| O=C(CCc1ccc(Cl)c(Cl)c1)NCCCCCNC(=O)CCc1ccc(Cl)c(Cl)c1 |  | 45000 nM |  |
| O=C(/C=C/c1ccc(Cl)c(Cl)c1)NCCNC(=O)/C=C/c1ccc(Cl)c(Cl)c1 |  | 20000 nM |  |
| CC(C)(C)OC(=O)N(CCNC(=O)/C=C/c1ccc(Cl)c(Cl)c1)CCNC(=O)/C=C/c1ccc(Cl)c(Cl)c1 | 48% |  |  |
| O=C(C#Cc1ccc(Cl)c(Cl)c1)NCCCCCNC(=O)C#Cc1ccc(Cl)c(Cl)c1 |  | 59000 nM |  |
| O=C(/C=C/c1ccc(Cl)c(Cl)c1)NCCCCCCNC(=O)/C=C/c1ccc(Cl)c(Cl)c1 |  | 18000 nM |  |
| O=C(/C=C/c1ccc(Cl)c(Cl)c1)NCCCCCCCNC(=O)/C=C/c1ccc(Cl)c(Cl)c1 |  | 11000 nM |  |
| O=C(/C=C/c1ccc(Cl)c(Cl)c1)NCCCNC(=O)/C=C/c1ccc(Cl)c(Cl)c1 |  | 55000 nM |  |
| CCCNC(=O)/C=C/c1ccc(Cl)c(Cl)c1 | 0% |  |  |
| O=C(/C=C/c1ccc(Cl)c(Cl)c1)NCCSCCNC(=O)/C=C/c1ccc(Cl)c(Cl)c1 |  | 450 nM | 12 nM |
| O=C(/C=C/c1ccc(Cl)c(Cl)c1)NCCOCCNC(=O)/C=C/c1ccc(Cl)c(Cl)c1 |  | 430 nM | 26 nM |
| O=C(/C=C\c1ccc(Cl)c(Cl)c1)NCCCCCNC(=O)/C=C\c1ccc(Cl)c(Cl)c1 | 36% |  |  |
| O=C(/C=C/c1ccc(Cl)c(Cl)c1)NCCCCCNC(=O)/C=C/c1ccc(Cl)c(Cl)c1 |  | 260 nM | 23 nM |
| O=C(/C=C/c1ccc(Cl)c(Cl)c1)NCCCCCCCCNC(=O)/C=C/c1ccc(Cl)c(Cl)c1 |  | 33000 nM |  |
| O=C(/C=C/c1ccc(Cl)c(Cl)c1)NCCCCNC(=O)/C=C/c1ccc(Cl)c(Cl)c1 |  | 420 nM | 43 nM |
| O=C(/C=C/c1ccc(Cl)c(Cl)c1)NCC[S+]([O-])CCNC(=O)/C=C/c1ccc(Cl)c(Cl)c1 |  | 310 nM | 26 nM |
| O=C(/C=C/c1ccc(Cl)c(Cl)c1)NCCS(=O)(=O)CCNC(=O)/C=C/c1ccc(Cl)c(Cl)c1 |  | 1500 nM |  |
